Bioassay records as filed in PubChem BioAssay.
Rows were chosen to be rich in hits. Some 1.8% of all compounds tested hit in one or more screens of this group.
M5 antag = human M5 muscarinic receptor antagonists, primary screen, CHO cells, Fluo-8 calcium fluorescence. inhibition, % at 3 µM. Muscarinic acetylcholine receptor M5 (Homo sapiens), P08912. CHO-hM5 cells, ACh EC80. 360,000 compounds, 0.59% hits;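 active means inhibition above a per-plate cutoff, the mean of that plate's test compounds plus 3 SD, cut at about 27% in these data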;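 further: 0% = acetylcholine EC80 with DMSO and 100% = DMSO without agonist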
M5 PAM = human M5 muscarinic receptor positive allosteric modulators, primary screen, CHO-K1 cells, Fluo-8 calcium fluorescence; Muscarinic acetylcholine receptor M5 (Homo sapiens), P08912; CHO-K1 hM5, ACh EC20 PAM; 0% = ACh EC20, 100% = ACh EC100; activation, % at 3 µM; 360,000 compounds, 0.3% hits; AID 624038, 2012;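 active means activation above the run cutoff, the mean activation of all test compounds plus 3 SD, cut at about 18% in these data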
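Assay system: CHO-K1 hM5 cells / Incubation: Fluo-8 loading 80 min at 37 °C plus 30 min room temperature / Technique: Fluo-8 calcium dye fluorescence, kinetic read / Repeats: single replicate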
M4 ag = human M4 muscarinic receptor agonists, primary screen, CHO-K1 cells, Fluo-8 calcium fluorescence. activation, % at 3 µM. AID 624127, 2012. 360,000 compounds, 0.14% hits. CHO-K1 hM4/Gqi5; vehicle 0%, full acetylcholine response 100%;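 active means activation above the run mean over all test wells plus 3 SD, cut at about 32% in these data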;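 further: peak over basal fluorescence ratio per well then scaled between controls; 0% = DMSO wells and 100% = acetylcholine at EC100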
Target sequence (P08173 whole entry, looked up): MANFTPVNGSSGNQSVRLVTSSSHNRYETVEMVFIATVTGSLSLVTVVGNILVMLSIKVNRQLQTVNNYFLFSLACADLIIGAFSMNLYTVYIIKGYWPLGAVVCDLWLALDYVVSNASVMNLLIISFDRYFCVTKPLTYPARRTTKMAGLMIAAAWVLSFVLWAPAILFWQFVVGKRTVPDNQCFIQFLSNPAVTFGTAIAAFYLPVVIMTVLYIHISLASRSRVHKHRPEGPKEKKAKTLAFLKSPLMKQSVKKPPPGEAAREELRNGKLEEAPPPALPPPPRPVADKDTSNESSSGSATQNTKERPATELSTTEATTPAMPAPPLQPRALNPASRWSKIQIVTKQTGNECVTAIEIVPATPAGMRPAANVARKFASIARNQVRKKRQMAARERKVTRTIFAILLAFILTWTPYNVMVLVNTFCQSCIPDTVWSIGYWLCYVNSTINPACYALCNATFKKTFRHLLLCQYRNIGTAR
M4 antag = human M4 muscarinic receptor antagonists, primary screen, CHO cells, Fluo-8 calcium fluorescence | AID 624125, 2012 | 360,000 compounds, 0.73% hits | inhibition, % at 3 µM | CHO-hM4 cells, ACh EC80;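 active means inhibition above its plate's cutoff, the mean inhibition of sample wells plus 3 SD, cut at about 27% in these data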;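 further: 0% = acetylcholine EC80 with DMSO and 100% = DMSO without agonist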
CHRM5 agonist = human M5 muscarinic receptor agonists, primary screen, CHO-K1 cells, Fluo-8 calcium fluorescence. activation, % at 3 µM. CHO-K1 hM5 cells; 0% DMSO wells, 100% maximal acetylcholine response. AID 624037, 2012. 360,000 compounds, 0.19% hits;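 active means activation above the run's mean over test compounds plus 3 SD, cut at about 23% in these data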;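 further: signal is peak over basal fluorescence ratio across the kinetic read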
M4 PAM = human M4 muscarinic receptor positive allosteric modulators, primary screen, CHO-K1 cells, Fluo-8 calcium fluorescence | Muscarinic acetylcholine receptor M4 (Homo sapiens), P08173 | CHO-K1 hM4/Gqi5, ACh EC20; 0% = ACh EC20, 100% = maximal ACh | activation, % at 3 µM | 360,000 compounds, 0.4% hits | AID 624126, 2012;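 active means activation above its plate's cutoff, the mean activation of sample wells plus 3 SD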
* marks the source's active call; other numbers are inactive results.

What do the screens show for `O=C1NC(=O)C2(N1)C(=O)c1cccc3cccc2c13` (stereo not given)?
M5 antag: 17; M5 PAM: -9; M4 ag: 161*; M4 antag: 29*; CHRM5 agonist: 36*; M4 PAM: -17

Results for COc1ccc(C(=O)C(C)[n+]2ccc(C)c3ccccc32)cc1[N+](=O)[O-] (stereo not given) ?
M5 antag: 4; M5 PAM: -13; M4 ag: 4; M4 antag: 27*; CHRM5 agonist: -9; M4 PAM: -14

How did Fc1cccc(NC(=S)NC2CCCCCCC2)c1 do in these assays?
M5 antag: 27*; M5 PAM: -17; M4 ag: 14; M4 antag: -7; CHRM5 agonist: 4; M4 PAM: -6

Results for Cc1cc(C)nc(Nc2nc3ccccc3o2)n1 ?
M5 antag: 15; M5 PAM: -9; M4 ag: 0; M4 antag: -10; CHRM5 agonist: -3; M4 PAM: -6

How did COc1cc(Cl)c(C)cc1NC(=O)COc1cc(C)nc(C(C)C)n1 do in these assays?
M5 antag: 8; M5 PAM: -9; M4 ag: 1; M4 antag: 3; CHRM5 agonist: -2; M4 PAM: 33*

What do the screens show for `CCOc1cc(Cl)c(CNCCCN2CCOCC2)cc1OC`?
M5 antag: -8; M5 PAM: 10; M4 ag: 0; M4 antag: 6; CHRM5 agonist: 4; M4 PAM: -5

Results for O=C(C[C@H]1C/C=C\CC[C@H](Cc2ccc(F)cc2)C(=O)O[C@@H](c2ccccc2)CNC1=O)N[C@@H](CO)Cc1ccccc1 ?
M5 antag: 16; M5 PAM: -21; M4 ag: 9; M4 antag: 1; CHRM5 agonist: 2; M4 PAM: 3

What do the screens show for `Cc1c(C(=O)NCc2ccc3c(c2)OCO3)oc2ccc(S(=O)(=O)N3CCCC3)cc12`?
M5 antag: 11; M5 PAM: -15; M4 ag: 15; M4 antag: 7; CHRM5 agonist: 2; M4 PAM: -8

What do the screens show for `Cc1ccccc1-n1c(SCC(=O)N2CCCC2)nnc1-c1ccccn1`?
M5 antag: -21; M5 PAM: 19*; M4 ag: 1; M4 antag: -4; CHRM5 agonist: 2; M4 PAM: 6

How did CCOC(=O)C1(Cc2ccc(OC)cc2)CCN(S(C)(=O)=O)CC1 do in these assays?
M5 antag: 8; M5 PAM: -3; M4 ag: 1; M4 antag: -5; CHRM5 agonist: 2; M4 PAM: 1

How did O=C(Nc1ccc(NS(=O)(=O)c2ccccc2)cc1)c1ccc(Cl)cc1 do in these assays?
M5 antag: 11; M5 PAM: -7; M4 ag: 5; M4 antag: 1; CHRM5 agonist: -6; M4 PAM: -3

What do the screens show for `CN1CCC(=C2c3ccccc3C=Cc3ccccc32)CC1`?
M5 antag: 99*; M5 PAM: -18; M4 ag: 6; M4 antag: 100*; CHRM5 agonist: 1; M4 PAM: -19

How did CCOC(=O)N1CCN(C(=O)c2cc3c(s2)-c2ccccc2OC3)CC1 do in these assays?
M5 antag: -6; M5 PAM: -8; M4 ag: 12; M4 antag: -25; CHRM5 agonist: 1; M4 PAM: 24*
